Measurements taken from ChEMBL document CHEMBL1156559, “Efficient synthesis and utilization of phenyl-substituted heteroaromatic carboxylic acids as aryl diketo acid isosteres in the design of novel HIV-1 integrase inhibitors” (Bioorg Med Chem Lett, 2008).

Experiments:
[1] = Therapeutic index, ratio of CC50 for human C8166 cells to EC50 for HIV1 3B; assay type: cell-based; settings: read-out: Ratio CC50/EC50
Procedure, shortened: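 Computed as CC50/EC50 from the C8166 MTT cytostatic and HIV-1 cytoprotection assays, each a mean of two separate experiments.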

[2] = Cytotoxicity against human C8166 cells by MTT method; assay type: cell-based
Procedure, shortened: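 C8166 cell proliferation measured by MTT, expressed as the concentration reducing proliferation by 50%. Values are means of two separate experiments.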

[3] = tested on: Human immunodeficiency virus 1; experiment: Antiviral activity against HIV1 3B assessed as inhibition of virus-induced cytopathogenicity in human C8166 cells after 4 days by MTT assay; assay type: functional, organism-based; settings: Human immunodeficiency virus 1, 3B, C8166, 96 h
Procedure, shortened: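 Protection of C8166 cells from HIV-1-induced cytopathogenicity, expressed as the 50% effective concentration. Values are means of two separate experiments.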

[4] = target: T1, Human immunodeficiency virus type 1 integrase (Human immunodeficiency virus 1, UniProt Q7ZJM1); experiment: Inhibition of HIV1 wild type integrase 3'-processing activity
Procedure, shortened: (§1)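 Wild-type integrase at 200 nM final was preincubated with inhibitor at 30 °C for 30 min. Buffer: 50 mM NaCl, 1 mM Hepes pH 7.5, 7.5 mM MnCl2, 0.1 mg/ml BSA, 10 mM 2-mercaptoethanol, 10% glycerol, 10% DMSO, 25 mM MOPS pH 7.2. Read-out was conversion of 21-mer DNA substrate to 19-mer (3'-processing) or to strand-transfer products. % inhibition was set against DNA-alone and DNA+IN controls. IC50 came from log concentration vs % inhibition.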

[5] = target: T1, Human immunodeficiency virus type 1 integrase; experiment: Inhibition of HIV1 wild type integrase strand transfer activity; procedure, shortened: as §1

T1 sequence (Q7ZJM1 whole entry): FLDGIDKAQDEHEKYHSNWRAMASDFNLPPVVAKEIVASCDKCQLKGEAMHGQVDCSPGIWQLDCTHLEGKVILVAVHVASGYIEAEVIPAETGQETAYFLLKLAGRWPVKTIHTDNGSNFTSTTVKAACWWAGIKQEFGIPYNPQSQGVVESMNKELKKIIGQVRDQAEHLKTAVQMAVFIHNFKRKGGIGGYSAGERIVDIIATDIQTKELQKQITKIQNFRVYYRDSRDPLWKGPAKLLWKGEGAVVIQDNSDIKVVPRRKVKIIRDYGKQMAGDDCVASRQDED

SMILES | selectivity ratio [1] | CC50 [2] | EC50 [3] | IC50 [4] | IC50 [5]
O=C(O)c1csnc1-c1cccc(OCc2ccccc2)c1 | > 11 | > 642 µM | 58 µM | > 100 µM | > 100 µM
O=C(O)c1cc(-c2ccc([N+](=O)[O-])cc2)on1 | > 4.3 | > 854 µM | 199 µM | > 100 µM | 97 µM
O=C(O)c1cc(-c2ccc([N+](=O)[O-])cc2)[nH]n1 | > 238 | > 857 µM | 3.6 µM | > 100 µM | > 100 µM
O=C(O)c1cc(-c2cccc(OCc3ccccc3)c2)ns1 | 4.76 | 246 µM | 51.7 µM | > 100 µM | > 100 µM
O=C(O)c1cc(-c2cccc(OCc3ccccc3)c2)on1 | 2.27 | 206 µM | 91 µM | > 100 µM | 68 µM
O=C(O)c1cc(-c2cccc(OCc3ccccc3)c2)[nH]n1 | 2.31 | 640 µM | 277 µM | > 100 µM | 100 µM
O=C(NO)c1cc(-c2cccc(OCc3ccccc3)c2)on1 | 2.17 | 136 µM | 62.8 µM | > 100 µM | 27 µM
O=C(O)c1cc(-c2cccc(OCc3ccccc3)c2)no1 | 39.2 | 282 µM | 7.2 µM | > 100 µM | 81 µM
COC(=O)c1cc(-c2ccc([N+](=O)[O-])cc2)[nH]n1 | > 3.2 | > 809 µM | 253 µM | > 100 µM | > 100 µM
